# Measurements reported in ChEMBL document CHEMBL4689842, “EUbOPEN Chemogenomics Library wave 1” (2021).
# Several values for one entry are separate records, joined by “and”; a condition that tells them apart may be missing. Equal values may be shown once.
# Experiments:
# [1] = tested on: U2OS; assay: Multiplex assay against U2OS; format: toxicity, cell-based; details: human
# Procedure, shortened: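 Imaging took place on a CQ1 microscope at 37°C and 5% CO2 once compound had been added to live cells stained at seeding with Hoechst33342, BioTracker Green Microtubule Cytoskeleton Dye, MitoTracker Red and Annexin V Alexa Fluor 680. CellPathfinder machine-learning gating classed cells as Hoechst high-intensity objects or normal cells, classed normal cells as having healthy, pyknosed or fragmented nuclei, and classed pyknosed cells as mitotic or apoptotic. Tubulin, mitochondrial-mass and membrane-permeability phenotypes are per cents of the healthy-nucleus cells.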
# [2] = tested on: Fibroblast; assay: Incucyte cell viability with human fibroblast; format: toxicity, cell-based; details: 10 µM, compound concentration 10 uM; also: filed as whole numbers so only -1 and 0 and 1 occur
# [3] = 12 h, 1 µM, compound concentration 1 uM, replicate 1
# [4] = 12 h, 1 µM, compound concentration 1 uM, replicate 2
# [5] = 12 h, 10 µM, compound concentration 10 uM, replicate 1
# [6] = 12 h, 10 µM, compound concentration 10 uM, replicate 2
# [7] = 24 h, 1 µM, compound concentration 1 uM, replicate 1
# [8] = 24 h, 1 µM, compound concentration 1 uM, replicate 2
# [9] = 24 h, 10 µM, compound concentration 10 uM, replicate 1
# [10] = 24 h, 10 µM, compound concentration 10 uM, replicate 2
# [11] = 48 h, 1 µM, compound concentration 1 uM, replicate 1
# [12] = 48 h, 1 µM, compound concentration 1 uM, replicate 2
# [13] = 48 h, 10 µM, compound concentration 10 uM, replicate 1
# [14] = 48 h, 10 µM, compound concentration 10 uM, replicate 2
smiles,measurement,setting,value
CS(=O)(=O)N1CCCC(NC(=O)[C@H](CCC2CCCCC2)NC(=O)c2ccc(CNC(=O)c3cnc4ccccn34)cc2)C1 (some centres undefined) [SR-302],Population Apoptotic (%),[1]; [3],41% [middle of 4 runs]
same,Population Fragmented Nuclei (%),[1]; [3],2% and 6% and 10% and 5%
same,Population Healthy Nuclei (%),[1]; [3],92% and 78% and 82%
same,Population Membrane Permeable-Phenotype (%),[1]; [3],12% and 6% and 4%
same,Population Mitotic Cells (%),[1]; [3],80% and 39% and 58%
same,Population Normal (%),[1]; [3],95% and 97% and 96% and 92%
same,Population Pyknosed Nuclei (%),[1]; [3],5% and 10% and 11%
same,Population Tubulin-Different-Phenotype (%),[1]; [3],18% and 32% and 29%
same,Total Cell Count,[1]; [3],258 [middle of 4 runs]
same,Population Fragmented Nuclei (%),[1]; [4],8% and 12%
same,Population Healthy Nuclei (%),[1]; [4],90% and 83% and 81% and 76%
same,Population Hoechst High Intensity Objects (%),[1]; [4],10% and 6% and 16%
same,Population Membrane Permeable-Phenotype (%),[1]; [4],7% [middle of 4 runs]
same,Population Mitotic Cells (%),[1]; [4],100% and 60% and 66%
same,Population Normal (%),[1]; [4],89% and 93% and 83%
same,Population Pyknosed Nuclei (%),[1]; [4],8% [middle of 4 runs]
same,Population Tubulin-Different-Phenotype (%),[1]; [4],15% and 17% and 14%
same,Total Cell Count,[1]; [4],84 [middle of 4 runs]
same,Population Apoptotic (%),[1]; [5],56% [middle of 4 runs]
same,Population Fragmented Nuclei (%),[1]; [5],11% and 10% and 2%
same,Population Healthy Nuclei (%),[1]; [5],70% and 74% and 75% and 94%
same,Population Hoechst High Intensity Objects (%),[1]; [5],11% and 5%
same,Population Membrane Permeable-Phenotype (%),[1]; [5],13% and 12%
same,Population Mitotic Cells (%),[1]; [5],65% [middle of 4 runs]
same,Population Normal (%),[1]; [5],88% and 94%
same,Total Cell Count,[1]; [5],185 [middle of 4 runs]
same,Population Fragmented Nuclei (%),[1]; [6],12% and 9% and 6%
same,Population Healthy Nuclei (%),[1]; [6],80% and 83% and 86%
same,Population Hoechst High Intensity Objects (%),[1]; [6],7% and 6% and 3%
same,Population Membrane Permeable-Phenotype (%),[1]; [6],20% [middle of 4 runs]
same,Population Normal (%),[1]; [6],92% and 93% and 96%
same,Population Pyknosed Nuclei (%),[1]; [6],7% and 9% and 4%
same,Total Cell Count,[1]; [6],92 [middle of 4 runs]
same,Population Apoptotic (%),[1]; [7],18% and 31% and 46%
same,Population Fragmented Nuclei (%),[1]; [7],3% and 6% and 5% and 8%
same,Population Healthy Nuclei (%),[1]; [7],90% and 85% and 87% and 81%
same,Population Hoechst High Intensity Objects (%),[1]; [7],1% and 2% and 3%
same,Population Membrane Permeable-Phenotype (%),[1]; [7],7% and 6% and 2% and 1%
same,Population Mitotic Cells (%),[1]; [7],81% and 68% and 53%
same,Population Normal (%),[1]; [7],98% and 97% and 96%
same,Population Pyknosed Nuclei (%),[1]; [7],6% and 7% and 10%
same,Total Cell Count,[1]; [7],310 [middle of 4 runs]
same,Population Fragmented Nuclei (%),[1]; [8],7%
same,Population Healthy Nuclei (%),[1]; [8],91% and 84% and 88% and 93%
same,Population Membrane Permeable-Phenotype (%),[1]; [8],9% and 8% and 5%
same,Population Mitotic Cells (%),[1]; [8],66% and 50% and 85%
same,Population Normal (%),[1]; [8],89% and 85% and 95%
same,Population Pyknosed Nuclei (%),[1]; [8],1% and 8% and 2%
same,Population Tubulin-Different-Phenotype (%),[1]; [8],24% [middle of 4 runs]
same,Total Cell Count,[1]; [8],97 [middle of 4 runs]
same,Population Apoptotic (%),[1]; [9],62% [middle of 4 runs]
same,Population Fragmented Nuclei (%),[1]; [9],10% and 11% and 5%
same,Population Healthy Nuclei (%),[1]; [9],72% and 71% and 90%
same,Population Hoechst High Intensity Objects (%),[1]; [9],8% and 6% and 1%
same,Population Membrane Permeable-Phenotype (%),[1]; [9],11% and 13%
same,Population Mitotic Cells (%),[1]; [9],51% [middle of 4 runs]
same,Population Normal (%),[1]; [9],91% and 93% and 98%
same,Total Cell Count,[1]; [9],265 [middle of 4 runs]
same,Population Apoptotic (%),[1]; [10],54% [middle of 4 runs]
same,Population Fragmented Nuclei (%),[1]; [10],7% and 1% and 9%
same,Population Healthy Nuclei (%),[1]; [10],77% and 82% and 89%
same,Population Hoechst High Intensity Objects (%),[1]; [10],11% and 4% and 5%
same,Population Membrane Permeable-Phenotype (%),[1]; [10],20% and 16% and 12%
same,Population Mitotic Cells (%),[1]; [10],60% [middle of 4 runs]
same,Population Normal (%),[1]; [10],88% and 95% and 94%
same,Population Pyknosed Nuclei (%),[1]; [10],15% and 13%
same,Total Cell Count,[1]; [10],91 [middle of 4 runs]
same,Population Apoptotic (%),[1]; [11],40% and 44% and 37%
same,Population Fragmented Nuclei (%),[1]; [11],4% and 1% and 2%
same,Population Healthy Nuclei (%),[1]; [11],92% and 90%
same,Population Hoechst High Intensity Objects (%),[1]; [11],1% and 0%
same,Population Membrane Permeable-Phenotype (%),[1]; [11],2%
same,Population Mitochondria Different-Phenotype (%),[1]; [11],15% and 9% and 7%
same,Population Mitotic Cells (%),[1]; [11],60% and 56% and 62%
same,Population Normal (%),[1]; [11],98% and 99%
same,Population Pyknosed Nuclei (%),[1]; [11],6% and 5%
same,Population Tubulin-Different-Phenotype (%),[1]; [11],40% and 18% and 46%
same,Total Cell Count,[1]; [11],466 and 472
same,Population Fragmented Nuclei (%),[1]; [12],6% and 3%
same,Population Healthy Nuclei (%),[1]; [12],84% and 88% and 91%
same,Population Hoechst High Intensity Objects (%),[1]; [12],9% and 2%
same,Population Membrane Permeable-Phenotype (%),[1]; [12],7% and 4% and 1%
same,Population Mitochondria Different-Phenotype (%),[1]; [12],11% and 5%
same,Population Mitotic Cells (%),[1]; [12],44% and 91% and 66%
same,Population Normal (%),[1]; [12],90% and 97%
same,Population Pyknosed Nuclei (%),[1]; [12],9% and 8%
same,Population Tubulin-Different-Phenotype (%),[1]; [12],30% and 26% and 12%
same,Total Cell Count,[1]; [12],93 and 189 and 109
same,Population Apoptotic (%),[1]; [13],70% and 57%
same,Population Fragmented Nuclei (%),[1]; [13],10%
same,Population Healthy Nuclei (%),[1]; [13],74% and 73% and 72%
same,Population Hoechst High Intensity Objects (%),[1]; [13],8%
same,Population Membrane Permeable-Phenotype (%),[1]; [13],7% and 4%
same,Population Mitochondria Different-Phenotype (%),[1]; [13],39% and 36% and 30%
same,Population Mitotic Cells (%),[1]; [13],29% and 42%
same,Population Normal (%),[1]; [13],91%
same,Population Pyknosed Nuclei (%),[1]; [13],16% and 17%
same,Population Tubulin-Different-Phenotype (%),[1]; [13],40% and 38% and 30%
same,Total Cell Count,[1]; [13],243 and 658 and 261
same,Population Apoptotic (%),[1]; [14],76% and 46% and 90%
same,Population Fragmented Nuclei (%),[1]; [14],9% and 6% and 8%
same,Population Healthy Nuclei (%),[1]; [14],75% and 79% and 80%
same,Population Hoechst High Intensity Objects (%),[1]; [14],7% and 5% and 1%
same,Population Membrane Permeable-Phenotype (%),[1]; [14],20% and 16%
same,Population Mitochondria Different-Phenotype (%),[1]; [14],59% and 41% and 44%
same,Population Normal (%),[1]; [14],92% and 94% and 98%
same,Population Pyknosed Nuclei (%),[1]; [14],15% and 13% and 10%
same,Population Tubulin-Different-Phenotype (%),[1]; [14],48% and 33% and 39%
same,Total Cell Count,[1]; [14],146 and 92 and 114
same,Growth Rate,"[2]; 0 h, replicate number 1, timepoint 0 hours",0
same,Growth Rate,"[2]; 6 h, replicate number 1, timepoint 6 hours",1
same,Growth Rate,"[2]; 12 h, replicate number 1, timepoint 12 hours",0
same,Growth Rate,"[2]; 18 h, replicate number 1, timepoint 18 hours",0
same,Growth Rate,"[2]; 24 h, replicate number 1, timepoint 24 hours",0
